In paper PMC4740292 (EBioMedicine, 2015):
Like-named read-outs stand apart in the source and are kept apart here.

Tests used:
[1] = system: JFH-1 genotype 2a infectious virus (HCVcc); settings: for TI (CC50/EC50) / HCVcc infection / HCV entry inhibition (in words) / EC50: Huh7.5.1
Huh7.5.1 cells = assay: Cytotoxicity; assay type: cell-based, human
HCVcc-Luc = assay: Time-of-addition assay, HCVcc-Luc on Huh7.5.1 cells; assay type: cell-based, Hepatitis C virus; settings: 2 μM for 3 h, added at indicated time points
How it was run: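 Huh7.5.1 cells inoculated with HCVcc-Luc at 37 °C for 3 h. At set time points, test compound at 2 μM (or DMSO) added for 3 h, then removed. Cells kept a further 48 h at 37 °C before luciferase readout. Mean of n = 3 with s.d.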

PHB1, PHB2, CRaf, Ras = PHB1, PHB2, CRaf, Ras (Homo sapiens, UniProt P35232+Q99623); assay: Western blotting of cellular PHB1, PHB2, CRaf and Ras in Huh7.5.1 cells; assay type: cell-based; settings: 20 nM, 1, 2 and 3 days
CHIKVpp = CHIKVpp infection of Huh7.5.1 cells, luciferase assay; assay type: cell-based, Chikungunya virus; settings: Huh7.5.1, Roc-A 10 nM, Fig. S3F
PHB-CRaf interaction = PHB-CRaf interaction (Homo sapiens, UniProt P35232+Q99623); assay: Co-IP of Flag-CRaf and V5-tagged PHB1 & 2 in 293T cells; assay type: cell-based; settings: 20 nM
How it was run: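 Flag-CRaf and V5-tagged PHB1 and PHB2 co-expressed in 293T cells by co-transfection. Cells left untreated or exposed to test compound at 20 nM, then immunoprecipitated with anti-Flag antibody. Co-precipitated PHB1/PHB2 and CRaf detected by immunoblotting.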

[2] = system: HCV replicon cell line 2-3(+); assay: HCV replicon cell line 2-3; assay type: cell-based, Hepatitis C virus (Genotype 1b); settings: 20 nM, 24, 48 or 72 hours, replicon cells
cell surface PHB1 and 2 = cell surface PHB1 and 2 (Homo sapiens, UniProt P35232+Q99623); assay: Cell surface biotinylation assay, Huh7.5.1 cells; assay type: cell-based; settings: 20 nM
HCVpp = HCVpp infection of primary human hepatocytes; assay type: cell-based, Hepatitis C virus; settings: pretreatment of PHHs at non-cytotoxic concentrations
[3] = Human liver microsomal stability assay; assay type: in vitro ADME; settings: both, human liver microsomes, pH 7.4
[4] = compounds incubated with cells for a total of 3 h
[5] = compounds incubated with cells for a total of 48 h

Sequence of PHB1, PHB2, CRaf, Ras (P35232 2-272 limits assumed): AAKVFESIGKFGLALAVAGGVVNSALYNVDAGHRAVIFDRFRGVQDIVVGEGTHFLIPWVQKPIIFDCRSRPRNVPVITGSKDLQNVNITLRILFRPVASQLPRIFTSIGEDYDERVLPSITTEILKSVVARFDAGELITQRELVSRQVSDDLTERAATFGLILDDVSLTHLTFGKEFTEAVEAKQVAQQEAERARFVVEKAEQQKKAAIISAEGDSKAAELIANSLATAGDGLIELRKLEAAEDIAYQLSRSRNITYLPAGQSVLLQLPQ
Sequence of PHB1, PHB2, CRaf, Ras (Q99623 2-299 limits assumed): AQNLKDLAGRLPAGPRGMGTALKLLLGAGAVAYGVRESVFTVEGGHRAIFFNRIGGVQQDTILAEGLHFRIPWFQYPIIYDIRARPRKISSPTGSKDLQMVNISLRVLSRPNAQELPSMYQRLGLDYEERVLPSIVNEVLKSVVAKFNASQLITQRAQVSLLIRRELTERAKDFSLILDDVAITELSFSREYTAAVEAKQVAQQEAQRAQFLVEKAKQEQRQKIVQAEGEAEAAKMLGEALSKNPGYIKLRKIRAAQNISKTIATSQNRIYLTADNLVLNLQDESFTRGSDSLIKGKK
Sequence of PHB-CRaf interaction (P35232 whole entry): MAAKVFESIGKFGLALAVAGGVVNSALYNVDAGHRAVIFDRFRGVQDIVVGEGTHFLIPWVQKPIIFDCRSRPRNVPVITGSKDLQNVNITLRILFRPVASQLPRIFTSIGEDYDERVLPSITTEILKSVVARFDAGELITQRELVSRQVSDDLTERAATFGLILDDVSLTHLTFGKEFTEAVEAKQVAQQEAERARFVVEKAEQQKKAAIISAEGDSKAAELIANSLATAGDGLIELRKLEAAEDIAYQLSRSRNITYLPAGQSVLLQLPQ
Sequence of PHB-CRaf interaction (Q99623 whole entry): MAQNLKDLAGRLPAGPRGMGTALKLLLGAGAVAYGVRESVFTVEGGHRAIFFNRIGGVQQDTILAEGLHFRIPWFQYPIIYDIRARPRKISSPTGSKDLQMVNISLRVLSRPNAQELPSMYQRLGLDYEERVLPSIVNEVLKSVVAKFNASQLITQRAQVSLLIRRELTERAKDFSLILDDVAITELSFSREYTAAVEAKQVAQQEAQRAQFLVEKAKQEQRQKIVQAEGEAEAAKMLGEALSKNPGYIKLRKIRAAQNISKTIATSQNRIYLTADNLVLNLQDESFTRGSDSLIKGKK

In the case of (-)-aglaroxin C [(−)-Aglaroxin C], the “TI (CC50/EC50)” value ([1]; 3 h incubation) is reported as 60a, the “HCVcc infection / HCV entry inhibition (in words)” value [1] is reported as “active enantiomer for HCV viral entry inhibition” and the EC50 [1, 4] is reported as 200 nM. The CC50 (Huh7.5.1 cells; [4]) was 12000 nM.
For (±)-aglaroxin C [(±) Aglaroxin C (C10)], the “anti-HCV activity by time of addition” value (HCVcc-Luc) was “maximal anti-HCV activity when added together with the virus but lost its activity when added 3 h after the infection was initiated”, the “TI (CC50/EC50)” value ([1]; 3 h incubation) was 100 and the “TI (CC50/EC50)” value ([1]; 48 h incubation) was 500. For the same compound, the “half-maximum effective concentrations (EC50), in words” value ([1]; JFH-1 genotype 2a infectious virus in cell culture) was “picomolar”, the EC50 [1, 4] was 100 nM and the EC50 [1, 5] was 0.04 nM. The CC50 (Huh7.5.1 cells; [4]) was 10000 nM and the CC50 (Huh7.5.1 cells; [5]) was 20 nM.
(+)-rocaglamide [(+) Roc-A] gave an EC50 [1, 4] of over 200000 nM and a CC50 (Huh7.5.1 cells; [4]) of 300000 nM.
For `CONC(=O)[C@H]1[C@@H](O)[C@@]2(O)c3c(OC)cc(OC)cc3O[C@@]2(c2ccc(OC)cc2)[C@@H]1c1ccccc1` [Compound E2, (-)-NH hydroxamate], the “anti-HCV activity by time of addition” value (HCVcc-Luc) was “appeared to inhibit HCV no matter when added”.
In the case of (+)-aglaroxin C, the “TI (CC50/EC50)” value ([1]; 3 h incubation) is reported as 5a, the EC50 [1, 4] is reported as 20000 nM and the CC50 (Huh7.5.1 cells; [4]) is reported as 100000 nM.
In the case of (-)-rocaglamide [(−) Roc-A], the “TI (CC50/EC50)” value ([1]; 3 h incubation) is reported as 50, the “TI (CC50/EC50)” value ([1]; 48 h incubation) is reported as 75 and the “HCVcc infection / HCV entry inhibition (in words)” value [1] is reported as “stronger inhibition on HCV entry than the (+) enantiomer”. It also gave an EC50 [1, 4] of 1000 nM, an EC50 [1, 5] of 4 nM and a CC50 (Huh7.5.1 cells; [4]) of 50000 nM. It also gave a CC50 (Huh7.5.1 cells; [5]) of 300 nM.
With `COc1ccc([C@@]23Oc4cc(OC)cc(OC)c4[C@]2(O)[C@H](O)[C@H](C(=O)N(C)C)[C@H]3c2ccccc2)cc1` [Roc-A, rocaglamide A] the “PHB1, 2, Ras and CRaf total protein level” value (PHB1, PHB2, CRaf, Ras) was “decreased PHB1, 2, Ras, and CRaf at the total protein level”, the CHIKVpp infection (CHIKVpp) was “significantly reduced” and the PHB-CRaf interaction (PHB-CRaf interaction) was “disrupted the PHB-CRaf interaction”. The “HCV RNA replication or protein translation” value [2] was “did not inhibit HCV RNA replication or protein translation”, the “cell surface expression of PHB1 and 2” value (cell surface PHB1 and 2) was “decreased the cell surface expression of PHB1 and 2” and the “HCVpp entry (in words)” value (HCVpp) was “suppressed HCVpp entry”. The “HCVcc infection / HCV entry inhibition (in words)” value [1] was “significantly reduced” and the half-life at 1 µM [3] was 37 min.
